Data as given in ChEMBL document CHEMBL1134217, “Addressing the stability of C-capped dipeptide efflux pump inhibitors that potentiate the activity of levofloxacin in Pseudomonas aeruginosa” (Bioorg Med Chem Lett, 2001).
Converted amounts (≈) assume the structure as drawn. Peptide text beside a SMILES is read from it.

Experiments:
[1] = Stability in rat serum measured as % recovery at 10 min; format: ADME; conditions: read-out: Recovery
In short: (§1)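 Compounds were incubated in rat serum at 37 °C, with a parallel incubation in H₂O as control. At each time point, 70% trichloroacetic acid and CH₃CN were added dropwise. Unchanged compound was quantified by HPLC and reported as % recovery, averaged from two or more experiments.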

[2] = Stability in rat serum measured as % recovery at 5 min; format: ADME; conditions: read-out: Recovery; in short: as §1
Pseudomonas aeruginosa [3] = assay: Minimum inhibitory concentration required to inhibit growth of PAM 1032 strain of Pseudomonas aeruginosa that over expresses MexAB-Opr M efflux pump; format: functional
In short: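 Intrinsic antibacterial activity was checked by measuring the MIC of the efflux pump inhibitor alone, without levofloxacin, against P. aeruginosa PAM 1032, which overexpresses MexAB-OprM.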

[4] = Stability in rat serum measured as % recovery at 1 min; format: ADME; conditions: read-out: Recovery; in short: as §1
[5] = Stability in rat serum measured as % recovery at 3 min; format: ADME; conditions: read-out: Recovery; in short: as §1
Pseudomonas aeruginosa [6] = assay: Minimum concentration of compound required to reduce the MIC of levofloxacin 8-fold in PAM 1032 strain of Pseudomonas aeruginosa that over expresses MexAB-OprM efflux pump; format: functional
In short: (§2)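 Levofloxacin MICs were measured on PAM 1032 (MexAB-OprM overexpressor) with and without efflux pump inhibitor. MPC₈ is the lowest inhibitor concentration that cuts the levofloxacin MIC 8-fold.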

Pseudomonas aeruginosa [7] = assay: Compound was evaluated in PAM 1032 strain of Pseudomonas aeruginosa for its effect on levofloxacin (ug/mL) potentiation; format: functional
In short: (§3)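 Levofloxacin MIC read against P. aeruginosa PAM 1032, a laboratory strain overexpressing the MexAB-OprM pump, with the efflux pump inhibitor held at fixed levels of […].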

Pseudomonas aeruginosa [8] = assay: Compound was evaluated in PAM 1032 strain of Pseudomonas aeruginosa for its effect on levofloxacin (20 ug/mL) potentiation; format: functional; in short: as §3
Pseudomonas aeruginosa [9] = assay: Compound was evaluated in PAM 1032 strain of Pseudomonas aeruginosa for its effect on levofloxacin ( 5 ug/mL) potentiation; format: functional; in short: as §3
Pseudomonas aeruginosa [10] = assay: Compound was evaluated in PAM 1032 strain of Pseudomonas aeruginosa for its effect on levofloxacin (40 ug/mL) potentiation; format: functional; in short: as §3
Pseudomonas aeruginosa [11] = assay: Compound was evaluated in PAM 1032 strain of Pseudomonas aeruginosa for its effect on levofloxacin ( 10 ug/mL) potentiation; format: functional; in short: as §3
Pseudomonas aeruginosa [12] = assay: Minimum concentration of compound required to reduce the MIC of levofloxacin 8-fold in PAM 1032 strain of Pseudomonas aeruginosa tha over expresses MexAB-Opr M efflux pump; format: functional; in short: as §2
[13] = Stability in rat serum measured as % recovery at 2 hr; format: ADME; conditions: read-out: Recovery
In short: (§4)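 Incubated at 37 °C in rat serum for the stated time, in parallel with a water control. Samples quenched dropwise with 70% trichloroacetic acid plus acetonitrile, then analysed by HPLC. Value is % recovery of unchanged compound, averaged over two or more experiments. Phe-Arg-β-naphthylamine (MC-207,110) served as positive control.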

[14] = Stability in rat serum measured as % recovery at 3 mins; format: ADME; conditions: read-out: Recovery; in short: as §4
[15] = Stability in rat serum measured as % recovery at 10 mins; format: ADME; conditions: read-out: Recovery; in short: as §4
[16] = Stability in rat serum measured as % recovery at 5 mins; format: ADME; conditions: read-out: Recovery; in short: as §4

Compound	remaining at 10 min [1] [%]	remaining at 5 min [2] [%]	MIC (Pseudomonas aeruginosa [3]) [µg/mL]	remaining at 1 min [4] [%]	remaining at 0.05 h [5] [%]	MPC (Pseudomonas aeruginosa [6]) [µg/mL]	MIC (Pseudomonas aeruginosa [7]) [µg/mL]	MIC (Pseudomonas aeruginosa [8]) [µg/mL]	MIC (Pseudomonas aeruginosa [9]) [µg/mL]	MIC (Pseudomonas aeruginosa [10]) [µg/mL]	MIC (Pseudomonas aeruginosa [11]) [µg/mL]	MPC (Pseudomonas aeruginosa [12]) [µg/mL]	remaining at 2 h [13] [%]	remaining at 0.05 h [14] [%]	remaining at 10 min [15] [%]	remaining at 5 min [16] [%]
NCCC[C@H](N)C(=O)N[C@@H](Cc1ccccc1)C(=O)Nc1ccc2ccccc2c1	38	76	512 (≈ 1270 µM)	100	87	10										
NCCC[C@H](N)C(=O)N[C@H](CCc1ccccc1)C(=O)Nc1cnc2ccccc2c1						20	4	0.5	2	0.125	1					
NCCC[C@@H](N)C(=O)N[C@H](CCc1ccccc1)C(=O)Nc1cnc2ccccc2c1						20	4	0.125	4	0.125	2					
NCCC[C@H](NC(=O)[C@@H](N)CCc1ccccc1)C(=O)Nc1cnc2ccccc2c1						10	4	0.03	1	0.03	0.06					
NCCC[C@H](NC(=O)[C@@H](N)Cc1ccccc1)C(=O)Nc1ccc2ccccc2c1	36	64	512 (≈ 1270 µM)	100	80	5										
CN(C(=O)[C@@H](N)Cc1ccccc1)[C@@H](CCCN)C(=O)Nc1ccc2ccccc2c1.O=C(O)C(F)(F)F.O=C(O)C(F)(F)F	97	100	256	100	99	5										
NCCC[C@H](N)C(=O)N[C@@H](CCc1ccccc1)C(=O)Nc1cnc2ccccc2c1						10	4	0.06	4	0.015	0.5					
NCCC[C@@H](N)C(=O)N[C@@H](CCc1ccccc1)C(=O)Nc1cnc2ccccc2c1	100	98	> 512	100	98	10	4	0.03	1	0.015	0.125	10	95			
N=C(N)NCCC[C@H](NC(=O)[C@@H](N)Cc1ccccc1)C(=O)Nc1ccc2ccccc2c1 [PABETAN] (HELM PEPTIDE1{F.R.[c1ccc2cc(N[*:1])ccc2c1]}$$$$V2.0)			> 512	100		10							0	73	25	55
